The EC50 is the concentration needed to bring the measured effect to its halfway point. One may read the Ki as a measure of affinity in units of concentration, obtained from inhibition or displacement.

Each structure is given as a SMILES string. Square brackets hold non-standard residues; d marks the D form. Peptide text beside a SMILES is read from it. * marks the point of attachment. sY = N[C@@H](Cc1ccc(OS(=O)(=O)O)cc1)C(=O)O; Nle = CCCC[C@H](N)C(=O)O; Boc = CC(C)(C)OC(=O)* A value given as a limit tells only on which side of the number the result lay.

The species named for assay [1] is Cavia porcellus. Description: Agonist activity by measuring the ability to stimulate the contraction of the isolated guinea pig ileum. Format: functional.
The species entered for a further assay is Mus musculus. The assay is described as follows: Potency in displacing [3H]propionyl-CCK-8 from mouse brain membranes. Format: functional. In short, it runs like this:
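Displacement of [3H]propionyl-CCK8 at 0.4 nM (KD = 0.2 nM) from brain tissue. Data are mean ± SEM of three independent experiments, each in triplicate.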

The species entered for assay [2] is Cavia porcellus. The assay is described as follows: Potency in displacing [3H]Boc(Nle28,Nle31)-CCk27-33 from guinea pig pancreatic acini. The class given is functional. In short, it runs like this: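 Radioligand binding on guinea pig pancreatic acini with [3H]Boc(Nle28,Nle31)-CCK27-33 at 0.5 nM (KD = 1 nM). Values are mean ± SEM of three separate experiments, each run in triplicate.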

Assay [3] is filed under the species Cavia porcellus. The assay is described as follows: Agonist activity by measuring the effect on amylase secretion from guinea pig acini. Format: functional.
For the next assay, the target named is T1, Cholecystokinin receptor (Mus musculus, UniProt O08786+P56481).
T1 sequence (O08786 whole entry): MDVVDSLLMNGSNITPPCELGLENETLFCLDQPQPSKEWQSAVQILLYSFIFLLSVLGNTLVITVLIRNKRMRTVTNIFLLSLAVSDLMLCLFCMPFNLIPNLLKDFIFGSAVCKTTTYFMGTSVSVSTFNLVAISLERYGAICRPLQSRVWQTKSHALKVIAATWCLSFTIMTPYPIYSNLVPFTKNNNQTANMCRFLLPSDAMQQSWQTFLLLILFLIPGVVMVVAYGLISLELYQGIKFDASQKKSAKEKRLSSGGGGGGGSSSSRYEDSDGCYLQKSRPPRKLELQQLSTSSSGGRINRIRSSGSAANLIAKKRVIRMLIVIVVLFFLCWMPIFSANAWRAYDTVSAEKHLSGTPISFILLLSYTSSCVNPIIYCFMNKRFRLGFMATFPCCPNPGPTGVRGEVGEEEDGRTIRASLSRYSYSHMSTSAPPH
T1 sequence (P56481 whole entry): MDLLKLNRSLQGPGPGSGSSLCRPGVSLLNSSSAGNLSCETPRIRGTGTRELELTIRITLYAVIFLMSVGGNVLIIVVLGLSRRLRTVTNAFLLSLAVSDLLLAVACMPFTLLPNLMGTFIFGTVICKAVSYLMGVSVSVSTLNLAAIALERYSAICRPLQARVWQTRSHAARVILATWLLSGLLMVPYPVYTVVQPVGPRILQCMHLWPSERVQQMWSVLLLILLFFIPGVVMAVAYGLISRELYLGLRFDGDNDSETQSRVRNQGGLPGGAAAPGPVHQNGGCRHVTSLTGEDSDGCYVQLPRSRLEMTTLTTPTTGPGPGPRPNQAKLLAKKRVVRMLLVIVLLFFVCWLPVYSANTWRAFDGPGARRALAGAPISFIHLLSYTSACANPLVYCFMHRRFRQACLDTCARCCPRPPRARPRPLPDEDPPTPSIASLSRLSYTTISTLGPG
Description: Potency in displacing [3H]propionyl-Cholecystokinin from mouse brain membranes. In short, it runs like this: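 Competition binding on brain membranes against [³H]propionyl-CCK₈ used at 0.4 nM (K_D = 0.2 nM). Values are mean ± SEM of three separate experiments, each run in triplicate.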

Consider `CCCC[C@H](NC(=O)[C@H](Cc1ccc(OS(=O)(=O)O)cc1)NC(=O)OC(C)(C)C)C(=O)NCC(=O)N[C@@H](Cc1c[nH]c2ccccc12)C(=O)N[C@H](CCCN)C(=O)N[C@@H](CC(=O)O)C(=O)N[C@@H](Cc1ccccc1)C(N)=O`, for which the EC50 is 190 nM in the assay listed under Cavia porcellus [1] and 22 nM in the assay filed under Cavia porcellus [3]. The Ki worked out at 110 nM in the assay listed under Mus musculus and 390 nM in the assay filed under Cavia porcellus [2].

For the compound `CCCC[C@H](NC(=O)[C@H](Cc1ccc(OS(=O)(=O)O)cc1)NC(=O)OC(C)(C)C)C(=O)NCC(=O)N[C@@H](Cc1c[nH]c2ccccc12)C(=O)N[C@@H](C)C(=O)N[C@@H](CC(=O)O)C(=O)N[C@@H](Cc1ccccc1)C(N)=O` (Boc-[sY][Nle]GWADF-NH2), the EC50 in the assay listed under Cavia porcellus [1] is 110 nM; in the assay filed under Cavia porcellus [3], 25 nM. The Ki came to 14 nM in the assay listed under Mus musculus and 1100 nM in the assay filed under Cavia porcellus [2].

Turning to `CCCC[C@H](NC(=O)[C@H](Cc1ccc(OS(=O)(=O)O)cc1)NC(=O)OC(C)(C)C)C(=O)NCC(=O)N[C@@H](Cc1c[nH]c2ccccc12)C(=O)N[C@@H](CCC(=O)O)C(=O)N[C@@H](CC(=O)O)C(=O)N[C@@H](Cc1ccccc1)C(N)=O` (Boc-[sY][Nle]GWEDF-NH2), the values for the EC50 in the assay listed under Cavia porcellus [1] and in the assay listed under Cavia porcellus [3] were above 1000 nM and above 10000 nM, respectively. Also, the Ki in the assay filed under Mus musculus and in the assay filed under Cavia porcellus [2] was above 10000 nM in each case.

On to `CCCC[C@H](NC(=O)[C@H](Cc1ccc(OS(=O)(=O)O)cc1)NC(=O)OC(C)(C)C)C(=O)NCC(=O)N[C@@H](Cc1c[nH]c2ccccc12)C(=O)N[C@@H](Cc1ccccc1)C(=O)N[C@@H](CC(=O)O)C(=O)N[C@@H](Cc1ccccc1)C(N)=O` (Boc-[sY][Nle]GWFDF-NH2), for which the EC50 is 11 nM in the assay filed under Cavia porcellus [1] and 3.4 nM in the assay filed under Cavia porcellus [3]. Further, the Ki turned out to be 3.7 nM in the assay filed under Mus musculus and 220 nM in the assay listed under Cavia porcellus [2].

In the case of `CCCC[C@H](NC(=O)[C@H](Cc1ccc(OS(=O)(=O)O)cc1)NC(=O)OC(C)(C)C)C(=O)NCC(=O)N[C@@H](Cc1c[nH]c2ccccc12)C(=O)N[C@@H](CCCC)C(=O)N[C@@H](CC(=O)O)C(=O)N[C@@H](Cc1ccccc1)C(N)=O` (Boc-[sY][Nle]GW[Nle]DF-NH2), the figures for the EC50 in the assay filed under Cavia porcellus [1] and in the assay listed under Cavia porcellus [3] were 0.4 nM and 0.16 nM, respectively. Moreover, the values for the Ki in the assay listed under Mus musculus and in the assay filed under Cavia porcellus [2] were 0.13 nM and 2.9 nM, respectively.

As for `CSCC[C@H](NC(=O)[C@H](Cc1ccc(OS(=O)(=O)O)cc1)NC(=O)[C@@H](N)CC(=O)O)C(=O)NCC(=O)N[C@@H](Cc1c[nH]c2ccccc12)C(=O)N[C@@H](CCSC)C(=O)N[C@@H](CC(=O)O)C(=O)N[C@@H](Cc1ccccc1)C(N)=O` [SINCALIDE], the 50% effective concentration (EC50) was determined as 0.7 nM in the assay listed under Cavia porcellus [1] and 0.13 nM in the assay listed under Cavia porcellus [3]. For the same compound, the Ki on Cholecystokinin receptor is 0.3 nM; in the assay listed under Cavia porcellus [2] it was 2.5 nM.

The values above are taken from ChEMBL document CHEMBL1124115, “Synthesis and biological activity of CCK26-33-related analogues modified in position 31” (J Med Chem, 1988).
